The values that follow come from ChEMBL document CHEMBL2311431, “Synthesis and biological evaluation of some 5-arylidene-2-(1,3-thiazol-2-ylimino)-1,3-thiazolidin-4-ones as dual anti-inflammatory/antimicrobial agents” (Bioorg Med Chem, 2013).

Converted amounts (≈) assume the structure as drawn. The source made the active and inactive calls. The rule behind the calls is not given here.

Assay [1] relates to Mus musculus. The experiment in a line: Antiinflammatory activity in AKR mouse assessed as inhibition of carrageenan-induced paw edema at 0.01 mmol/kg, ip measured after 3.5 hrs of carrageenan-challenge. The class given is functional. The gist of the method: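 AKR mice of both sexes (pregnant females excluded), 6-10 per group, fasted during the experiment. Edema induced by intradermal 0.05 mL of 2% carrageenin into the right hind paw. Compound given at 0.01 mmol/kg ip, suspended in water with Tween-80, at the same time as carrageenin.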

Assay [2] in a line: Inhibition of soybean lipoxygenase assessed as inhibition of sodium linolate conversion to 13-hydroperoxylinoleic acid after 4 mins by spectrophotometry. Further details: species or system Glycine max. The conditions noted are these: read-out: IC50.
The target of assay [3] is T1, Prostaglandin G/H synthase 1 (Ovis aries) (UniProt P05979).
T1 sequence (whole entry): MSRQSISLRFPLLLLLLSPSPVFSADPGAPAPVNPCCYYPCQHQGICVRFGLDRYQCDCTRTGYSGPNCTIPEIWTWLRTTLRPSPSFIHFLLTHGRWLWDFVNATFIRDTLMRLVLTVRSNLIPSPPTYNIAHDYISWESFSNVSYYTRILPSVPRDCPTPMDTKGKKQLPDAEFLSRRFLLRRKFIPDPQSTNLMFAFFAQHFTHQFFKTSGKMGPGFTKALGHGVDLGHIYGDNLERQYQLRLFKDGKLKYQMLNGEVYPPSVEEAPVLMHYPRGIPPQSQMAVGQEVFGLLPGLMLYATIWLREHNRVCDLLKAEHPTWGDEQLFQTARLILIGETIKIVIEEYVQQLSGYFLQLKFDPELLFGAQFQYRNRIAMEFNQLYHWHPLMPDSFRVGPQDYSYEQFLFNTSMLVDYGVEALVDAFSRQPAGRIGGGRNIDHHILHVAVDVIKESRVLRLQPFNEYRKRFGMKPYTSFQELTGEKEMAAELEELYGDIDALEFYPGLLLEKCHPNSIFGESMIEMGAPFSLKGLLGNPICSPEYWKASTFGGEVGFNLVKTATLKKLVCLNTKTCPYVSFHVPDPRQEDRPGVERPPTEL
The experiment in a line: Inhibition of ovine COX1 assessed as inhibition of PGF2a production by enzyme immunoassay. The arrangement: concentration or dose not given beside the values. The gist of the method:
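Ovine COX-1 from a commercial screening kit, tested with 0.1 µM arachidonic acid, which is below the saturating level. COX-derived PGH2 is reduced by SnCl2 to PGF2a, quantified by enzyme immunoassay with a broad prostaglandin antibody. At least triplicate.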

Assay [4] deals with Trichoderma viride. The experiment in a line: Antifungal activity against Trichoderma viride IAM 5061 after 72 hrs by serial dilution technique. The class given is functional. The conditions noted are these: IAM 5061, 72 h. The gist of the method: (§1)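 Serial dilution in malt broth; compounds from 1 mg/ml stocks in 5% DMSO; 72 h at 28 °C. MIC is the lowest concentration with no visible growth under a binocular microscope. Run in duplicate, repeated three times.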

Assay [5] relates to Talaromyces funiculosus. The experiment in a line: Fungicidal activity against Penicillium funiculosum ATCC 36839 after 72 hrs by serial subcultivation method. Format: functional. Conditions: ATCC 36839, 72 h.
Assay [6] has as its system Aspergillus flavus. The experiment in a line: Antifungal activity against Aspergillus flavus ATCC 9643 after 72 hrs by serial dilution technique. Format: functional. Conditions: ATCC 9643, 72 h. A digest of the protocol: as §1
In assay [7] the test system is Trichoderma viride. The experiment in a line: Fungicidal activity against Trichoderma viride IAM 5061 after 72 hrs by serial subcultivation method. The conditions noted are these: IAM 5061, 72 h. Format: functional.
Assay [8] deals with Aspergillus fumigatus. The experiment in a line: Fungicidal activity against Aspergillus fumigatus after 72 hrs by serial subcultivation method. Format: functional.
Assay [9] has as its system Penicillium ochrochloron. The experiment in a line: Antifungal activity against Penicillium ochrochloron ATCC 9112 after 72 hrs by serial dilution technique. The class given is functional. Conditions: ATCC 9112, 72 h. The gist of the method:
as §1

The test system of assay [10] is Aspergillus fumigatus. The experiment in a line: Antifungal activity against Aspergillus fumigatus after 72 hrs by serial dilution technique. The class given is functional. The gist of the method: as §1
For assay [11], the system named is Aspergillus flavus. The experiment in a line: Fungicidal activity against Aspergillus flavus ATCC 9643 after 72 hrs by serial subcultivation method. The class given is functional. Conditions: ATCC 9643, 72 h.
Assay [12] relates to Penicillium ochrochloron. The experiment in a line: Fungicidal activity against Penicillium ochrochloron ATCC 9112 after 72 hrs by serial subcultivation method. The class given is functional. The conditions noted are these: ATCC 9112, 72 h.
In assay [13] the test system is Aspergillus niger. The experiment in a line: Antifungal activity against Aspergillus niger ATCC 6275 after 72 hrs by serial dilution technique. Format: functional. Conditions: ATCC 6275, 72 h. The gist of the method:
as §1

Assay [14] relates to Talaromyces funiculosus. The experiment in a line: Antifungal activity against Penicillium funiculosum ATCC 36839 after 72 hrs by serial dilution technique. The class given is functional. The conditions noted are these: ATCC 36839, 72 h. The gist of the method:
as §1

In assay [15] the test system is Aspergillus niger. The experiment in a line: Fungicidal activity against Aspergillus niger ATCC 6275 after 72 hrs by serial subcultivation method. Format: functional. Conditions: ATCC 6275, 72 h.
Assay [16] concerns Bacillus cereus. The experiment in a line: Bactericidal activity against Bacillus cereus clinical isolate after 72 hrs by serial subcultivation method. Format: functional.
The subject of assay [17] is Bacillus cereus. The experiment in a line: Antibacterial activity against Bacillus cereus clinical isolate after 24 hr by microdilution test. The class given is functional. The gist of the method: (§2)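 Broth microdilution in LB medium, about 1.0×10^4 cfu per well; compounds from 1 mg/ml stocks in 5% DMSO. Incubated 24 h. MIC is the lowest concentration with no visible growth under a binocular microscope. Run in duplicate, repeated three times.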
A general note: In broth dilution the organism is exposed to a series of concentrations in liquid medium.

Assay [18] concerns Micrococcus flavus. The experiment in a line: Antibacterial activity against Micrococcus flavus ATCC 10240 after 24 hr by microdilution test. The class given is functional. The conditions noted are these: ATCC 10240, 24 h. The gist of the method: as §2
Assay [19] deals with Staphylococcus aureus. The experiment in a line: Antibacterial activity against Staphylococcus aureus ATCC 6538 after 24 hr by microdilution test. Format: functional. The conditions noted are these: ATCC 6538, 24 h. A digest of the protocol:
as §2

Assay [20] deals with Staphylococcus aureus. The experiment in a line: Bactericidal activity against Staphylococcus aureus ATCC 6538 after 72 hrs by serial subcultivation method. Format: functional. Conditions: ATCC 6538, 72 h.
The subject of assay [21] is Pseudomonas aeruginosa. The experiment in a line: Antibacterial activity against Pseudomonas aeruginosa ATCC 27853 after 24 hr by microdilution test. The class given is functional. Conditions: ATCC 27853, 24 h. A digest of the protocol: as §2
Assay [22] concerns Escherichia coli. The experiment in a line: Antibacterial activity against Escherichia coli ATCC 35210 after 24 hr by microdilution test. The conditions noted are these: ATCC 35210, 24 h. The class given is functional. The gist of the method: as §2
The subject of assay [23] is Listeria monocytogenes. The experiment in a line: Bactericidal activity against Listeria monocytogenes NCTC 7973 after 72 hrs by serial subcultivation method. Format: functional. The conditions noted are these: NCTC 7973, 72 h.
The test system of assay [24] is Pseudomonas aeruginosa. The experiment in a line: Bactericidal activity against Pseudomonas aeruginosa ATCC 27853 after 72 hrs by serial subcultivation method. The conditions noted are these: ATCC 27853, 72 h. Format: functional.
In assay [25] the test system is Escherichia coli. The experiment in a line: Bactericidal activity against Escherichia coli ATCC 35210 after 72 hrs by serial subcultivation method. The class given is functional. Conditions: ATCC 35210, 72 h.
The subject of assay [26] is Micrococcus flavus. The experiment in a line: Bactericidal activity against Micrococcus flavus ATCC 10240 after 72 hrs by serial subcultivation method. The class given is functional. The conditions noted are these: ATCC 10240, 72 h.
Assay [27] has as its system Listeria monocytogenes. The experiment in a line: Antibacterial activity against Listeria monocytogenes NCTC 7973 after 24 hr by microdilution test. Format: functional. Conditions: NCTC 7973, 24 h. The gist of the method: as §2

As usually defined, the IC50 is the concentration that inhibits the measured activity by half. For `CC(Cc1ccc(O)c(O)c1)C(C)Cc1ccc(O)c(O)c1` (stereo not drawn) [NORDIHYDROGUAIARETIC ACID], the inhibition result in [1] and in assay [3] was “inactive” in each case. Also, the IC50 in assay [2] stood at 32 µM.
Usually MIC stands for the least concentration at which growth counts as inhibited. As usually defined, the MFC is the lowest tested concentration that kills the fungus rather than only halting it. Consider `CC(=O)N1CCN(c2ccc(OCC3COC(Cn4ccnc4)(c4ccc(Cl)cc4Cl)O3)cc2)CC1` (stereo not drawn) [KETOCONAZOLE], for which the MIC was found to be 4750 µM (≈ 2520 µg/mL) in [4]; 2850 µM (≈ 1510 µg/mL) in assay [6]; 3800 µM (≈ 2020 µg/mL) in assay [9]; 380 µM (≈ 202 µg/mL) in assay [10]; 380 µM (≈ 202 µg/mL) in assay [13]; 380 µM (≈ 202 µg/mL) in [14]. Further, the minimum fungicidal concentration (MFC) came to 950 µM (≈ 505 µg/mL) in assay [5]; 5700 µM (≈ 3030 µg/mL) in [7]; 950 µM (≈ 505 µg/mL) in assay [8]; 3800 µM (≈ 2020 µg/mL) in [11]; 3800 µM (≈ 2020 µg/mL) in [12]; 950 µM (≈ 505 µg/mL) in assay [15].
By MBC is commonly meant the lowest tested concentration that kills the bacteria rather than only halting them. `CN[C@@H]1[C@H](O[C@H]2[C@H](O[C@H]3[C@H](O)[C@@H](O)[C@H](N=C(N)N)[C@@H](O)[C@@H]3N=C(N)N)O[C@@H](C)[C@]2(O)C=O)O[C@@H](CO)[C@H](O)[C@H]1O` [STREPTOMYCIN]: the MBC in assay [16] worked out at 86 µM (≈ 50 µg/mL); in assay [20], 344 µM (≈ 200 µg/mL); in [23], 516 µM (≈ 300 µg/mL); in [24] it was 344 µM (≈ 200 µg/mL); in assay [25], 344 µM (≈ 200 µg/mL); in assay [26], 172 µM (≈ 100 µg/mL). Besides, the MIC in [17] came to 43 µM (≈ 25 µg/mL); in assay [18], 86 µM (≈ 50 µg/mL); in assay [19], 172 µM (≈ 100 µg/mL); in assay [21] it was 172 µM (≈ 100 µg/mL); in [22], 172 µM (≈ 100 µg/mL); in assay [27], 258 µM (≈ 150 µg/mL).
On to `O=C1N/C(=N\c2nc(-c3ccccc3)cs2)S/C1=C\c1ccccc1Cl`, for which the MBC in assay [16] was 25 µM (≈ 9.95 µg/mL); in assay [20], 100 µM (≈ 39.8 µg/mL); in [23], 25 µM (≈ 9.95 µg/mL); in assay [24] it was 100 µM (≈ 39.8 µg/mL); in assay [25], 100 µM (≈ 39.8 µg/mL); in assay [26], 25 µM (≈ 9.95 µg/mL). Also, the MIC in [4] came out at 11.7 µM (≈ 4.66 µg/mL); in [6], 17.6 µM (≈ 7 µg/mL); in assay [17] it was 25 µM (≈ 9.95 µg/mL); in assay [18], 25 µM (≈ 9.95 µg/mL); in [19] it was 50 µM (≈ 19.9 µg/mL); in assay [21], 50 µM (≈ 19.9 µg/mL). Moreover, the minimal inhibitory concentration (MIC) in assay [9] is 11.7 µM (≈ 4.66 µg/mL); in [22], 50 µM (≈ 19.9 µg/mL); in assay [10], 17.6 µM (≈ 7 µg/mL); in assay [13], 17.6 µM (≈ 7 µg/mL); in [14], 17.6 µM (≈ 7 µg/mL); in assay [27] it was 25 µM (≈ 9.95 µg/mL). The minimal fungicidal concentration (MFC) in assay [5], in assay [7], in [8], in assay [11], in assay [12] and in assay [15] was 23.4 µM (≈ 9.31 µg/mL) throughout.
Take `c1ccc(-c2ccc(C(c3ccccc3)n3ccnc3)cc2)cc1` (stereo not drawn) [BIFONAZOLE]: the MIC came to 640 µM (≈ 199 µg/mL) in assay [4]; 480 µM (≈ 149 µg/mL) in assay [6]; 480 µM (≈ 149 µg/mL) in assay [9]; 480 µM (≈ 149 µg/mL) in assay [10]; 480 µM (≈ 149 µg/mL) in [13]; 640 µM (≈ 199 µg/mL) in [14]. The MFC in [5] turned out to be 800 µM (≈ 248 µg/mL); in assay [7] it was 800 µM (≈ 248 µg/mL); in assay [8] it was 640 µM (≈ 199 µg/mL); in assay [11], 640 µM (≈ 199 µg/mL); in assay [12], 640 µM (≈ 199 µg/mL); in assay [15], 640 µM (≈ 199 µg/mL).
